Laboratory results taken from ChEMBL document CHEMBL4765334, “Chemical profiling of HIV-1 capsid-targeting antiviral PF74” (Eur J Med Chem, 2020).

Key:
[1] = test system: Human immunodeficiency virus 1; assay: Antiviral activity against HIV1 NL4-3 infected in human TZM-GFP cells assessed as number of GFP positive cells at 2 uM incubated for 48 hrs by imaging reader; assay type: functional; details: Human immunodeficiency virus 1, NL4-3, TZM
In short: (§1)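 TZM-GFP cells seeded 1 × 10^4/well; after 24 h medium replaced with compound at the stated single concentration, then 24 h later infected with HIV-1 (MOI = 1). After 48 h, GFP-positive cells counted by imaging and percent inhibition determined versus DMSO controls. Duplicate wells, at least two independent experiments.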

[2] = test system: Human immunodeficiency virus 1; assay: Antiviral activity against HIV1 NL4-3 infected in human TZM-GFP cells assessed as number of GFP positive cells at 20 uM incubated for 48 hrs by imaging reader; assay type: functional; details: Human immunodeficiency virus 1, NL4-3, TZM; in short: as §1
TZM = assay: (§2) Cytotoxicity against human TZM-GFP cells incubated for 72 hrs by XTT assay; assay type: cell-based; details: tzm, 72 h
In short: (§3)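 TZM-GFP cells seeded at 1 × 10^4 per well and exposed continuously to increasing compound concentrations for 72 h. Viable cell number read by XTT proliferation kit. CC50 fitted as log(inhibitor) vs normalized response, variable slope, per independent assay and averaged. Run in duplicate, at least two independent experiments, reported as mean ± standard deviation.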

[3] = test system: Human immunodeficiency virus 1; assay: Binding affinity to covalently-crosslinked hexameric HIV1 capsid protein A14C/E45C/W184A/M185A mutant expressed in Escherichia coli BL21(DE3)RIL assessed as change in melting temperature at 20 uM incubated for 30 mins by thermal shift dye based fluorescence analysis
In short: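 Thermal shift: 15 μM CA121 in 50 mM sodium phosphate pH 8.0 with Sypro Orange and compound at 20 μM final or DMSO control. Heated 25 to 95 °C at 0.2 °C/10 s; fluorescence Ex 475–500, Em 520–590 nm. ΔTm = Tm(compound) − T0(DMSO) for CA hexamer melting.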

[4] = test system: Human immunodeficiency virus 1; assay: Antiviral activity against HIV1 NL4-3 infected in human TZM-GFP cells assessed as number of GFP positive cells incubated for 48 hrs by imaging reader; assay type: functional, organism-based; details: Human immunodeficiency virus 1, NL4-3, TZM
In short: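 TZM-GFP cells seeded 1 × 10^4/well and given increasing compound concentrations 24 h later; infected with HIV-1 NL4-3 (MOI = 1) after a further 24 h. Read-out after 48 h: GFP-positive cell counts (LTR-driven) versus DMSO controls. EC50 fitted as log(inhibitor) vs normalized response, variable slope, per experiment and averaged; mean ± SD, duplicates, at least two independent experiments.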

[5] = Stability of the compound in human plasma assessed as half life incubated for 3 hrs by LC-MS/MS analysis; assay type: ADME, cell-free
[6] = Stability of the compound in mouse plasma assessed as half life incubated for 3 hrs by LC-MS/MS analysis; assay type: ADME, cell-free
[7] = Metabolic stability at phase 1 in human liver microsomes assessed as half life at 1 uM by LC-MS/MS analysis; assay type: ADME, Microsome
[8] = Metabolic stability at phase 1 in mouse liver microsomes assessed as half life at 1 uM by LC-MS/MS analysis; assay type: ADME, Microsome; details: microsomes, 1 µM
[9] = Metabolic stability at phase 1 in human liver microsomes assessed as half life at 1 uM in presence of Cobi-cistat CYP3A inhibitor by LC-MS/MS analysis; assay type: ADME, Microsome
[10] = Metabolic stability at phase 1 in mouse liver microsomes assessed as half life at 1 uM in presence of Cobi-cistat CYP3A inhibitor by LC-MS/MS analysis; assay type: ADME, Microsome
[11] = as §2; assay type: cell-based; details: TZM-GFP cells; in short: as §3

CN(C(=O)[C@H](Cc1ccccc1)NC(=O)Cc1c[nH]c2ccccc12)c1cccc(Cl)c1
inhibition at 2 µM [1]: 38% | inhibition at 20 µM [2]: 99.5% | CC50 (TZM): < 50 µM | ΔTm [3]: 4.9 °C

CN(C(=O)[C@H](Cc1ccccc1)NC(=O)Cc1c[nH]c2ccccc12)c1cccc(C(F)(F)F)c1
inhibition at 2 µM [1]: 16% | inhibition at 20 µM [2]: 96% | CC50 (TZM): < 50 µM | ΔTm [3]: 2.8 °C

CN(C(=O)[C@H](Cc1ccccc1)NC(=O)Cc1c[nH]c2ccccc12)c1ccc(Br)cc1
EC50 [4]: 0.14 µM | CC50 (TZM): 45 µM | ΔTm [3]: 8.3 °C | t1/2 [5]: > 6 h | t1/2 [6]: > 6 h | t1/2 [7]: 2.1 min | t1/2 [8]: 42 s | t1/2 [9]: 2.18 h | t1/2 [10]: 0.867 h

CN(C(=O)[C@H](Cc1ccccc1)NC(=O)CCc1c[nH]c2ccccc12)c1ccccc1
inhibition at 2 µM [1]: 0% | inhibition at 20 µM [2]: 98% | CC50 (TZM): > 50 µM | ΔTm [3]: 2.3 °C

CCN(C(=O)[C@H](Cc1ccccc1)NC(=O)Cc1c(C)n(C(C)C)c2ccccc12)c1ccccc1
inhibition at 2 µM [1]: 39% | inhibition at 20 µM [2]: 99.7% | CC50 (TZM): 23 µM | ΔTm [3]: 7 °C

CN(C(=O)[C@H](Cc1ccccc1)NC(=O)Cc1c[nH]c2ccccc12)c1cccc(F)c1
inhibition at 2 µM [1]: 39% | inhibition at 20 µM [2]: 97% | CC50 at 72 h [11]: 50 µM | ΔTm [3]: 2.5 °C

Cc1[nH]c2ccccc2c1CC(=O)N[C@@H](Cc1ccccc1)C(=O)N(C)c1cccc(Cl)c1
EC50 [4]: 1.2 µM | CC50 at 72 h [11]: < 50 µM | ΔTm [3]: 7.6 °C

Cc1cccc(N(C)C(=O)[C@H](Cc2ccccc2)NC(=O)Cc2c[nH]c3ccccc23)c1
inhibition at 2 µM [1]: 37% | inhibition at 20 µM [2]: 98% | CC50 (TZM): > 50 µM | ΔTm [3]: 1.6 °C

COc1cccc(N(C)C(=O)[C@H](Cc2ccccc2)NC(=O)Cc2c[nH]c3ccccc23)c1
inhibition at 2 µM [1]: 41% | inhibition at 20 µM [2]: 97% | CC50 (TZM): > 50 µM | ΔTm [3]: 1.3 °C

Cc1[nH]c2ccccc2c1CC(=O)N[C@@H](Cc1ccccc1)C(=O)N1CCC[C@H]1C(=O)Nc1ccccc1
EC50 [4]: > 20 µM | CC50 at 72 h [11]: > 50 µM | ΔTm [3]: 0.6 °C

CN(C(=O)[C@H](Cc1ccccc1)NC(=O)Cc1c[nH]c2ccccc12)c1ccccc1
EC50 [4]: 0.46 µM | CC50 at 72 h [11]: > 100 µM | ΔTm [3]: 6.1 °C

Cc1[nH]c2ccccc2c1CC(=O)N[C@@H](Cc1cccc(Br)c1)C(=O)N(C)c1ccccc1
inhibition at 2 µM [1]: 0% | inhibition at 20 µM [2]: 94% | CC50 (TZM): < 50 µM | ΔTm [3]: 3.4 °C
